Columns and labels:
Format in all cases: functional
HOP-92 = assay: Growth inhibition of human HOP92 cells after 48 hrs; details: HOP-92, 48 h
Outline: (§1)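 NCI ~60-line screen. Cells were grown in RPMI 1640 with 5% FBS and 2 mM L-glutamine and plated at 5000–40000 cells/well. After a 24 h preincubation, five drug concentrations from DMSO stocks were added for 48 h at 37 °C. Cells were TCA-fixed, stained with SRB and read at 515 nm. GI50 was taken from time-zero and control absorbances and reported as pGI50.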

HT-29 = assay: Growth inhibition of human HT29 cells after 48 hrs; details: HT-29, 48 h; outline: as §1
UACC-257 = assay: Growth inhibition of human UACC257 cells after 48 hrs; details: UACC-257, 48 h
Outline: (§2)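 NCI 60-line screen: cells in RPMI 1640 with 5% FBS and 2 mM L-glutamine, plated at 5000–40000 cells/well, grown 24 h (37 °C, 5% CO₂), then exposed to five 10-fold or ½-log dilutions (DMSO stock) for 48 h. Fixed with TCA (final 10% for adherent cells, 16% for suspension cells), then SRB stained with absorbance at 515 nm. GI50 from percentage growth relative to time-zero and control wells.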

RXF 393 = assay: Growth inhibition of human RXF393 cells after 48 hrs; details: RXF 393, 48 h; outline: as §1
[1] = Growth inhibition of human HS578T cells after 48 hrs; details: Hs-578T; outline: as §1
DU-145 = assay: Growth inhibition of human DU145 cells after 48 hrs; details: DU-145, 48 h; outline: as §1
SNB-75 = assay: Growth inhibition of human SNB75 cells after 48 hrs; details: SNB-75, 48 h; outline: as §2
MOLT-4 = assay: Growth inhibition of human MOLT4 cells after 48 hrs; details: MOLT-4, 48 h; outline: as §1
UO-31 = assay: Growth inhibition of human UO31 cells after 48 hrs; details: UO-31, 48 h; outline: as §2
CCRF-CEM = assay: Growth inhibition of human CCRF-CEM cells after 48 hrs; outline: as §1
NCI-H23 = assay: Growth inhibition of human NCI-H23 cells after 48 hrs; details: Homo sapiens, NCI-H23, 48 h; outline: as §1
COLO 205 = assay: Growth inhibition of human COLO205 cells after 48 hrs; details: COLO 205, 48 h; outline: as §1
IGROV-1 = assay: Growth inhibition of human IGROV1 cells after 48 hrs; details: IGROV-1, 48 h; outline: as §1
SF-539 = assay: Growth inhibition of human SF539 cells after 48 hrs; details: SF-539, 48 h; outline: as §1
HCC 2998 = assay: Growth inhibition of human HCC2998 cells after 48 hrs; details: HCC 2998, 48 h; outline: as §1
SR = assay: Growth inhibition of human SR cells after 48 hrs; outline: as §2
SK-OV-3 = assay: Growth inhibition of human SKOV3 cells after 48 hrs; details: SK-OV-3, 48 h; outline: as §2
SK-MEL-28 = assay: Growth inhibition of human SK-MEL28 cells after 48 hrs; details: SK-MEL-28, 48 h; outline: as §1
SNB-19 = assay: Growth inhibition of human SNB19 cells after 48 hrs; details: SNB-19, 48 h; outline: as §2
ACHN = assay: Growth inhibition of human ACHN cells after 48 hrs; outline: as §1
SN12C = assay: Growth inhibition of human SN12C cells after 48 hrs; outline: as §2
LOX IMVI = assay: Growth inhibition of human LOXIMVI cells after 48 hrs; outline: as §1
NCI-H522 = assay: Growth inhibition of human NCI-H522 cells after 48 hrs; details: NCI-H522, 48 h; outline: as §1
OVCAR-4 = assay: Growth inhibition of human OVCAR4 cells after 48 hrs; details: OVCAR-4, 48 h; outline: as §1
OVCAR-3 = assay: Growth inhibition of human OVCAR-3 cells after 48 hrs; details: OVCAR-3, 48 h; outline: as §1
A549 = assay: Growth inhibition of human A549 cells after 48 hrs; details: A549, 48 h; outline: as §1
OVCAR-5 = assay: Growth inhibition of human OVCAR5 cells after 48 hrs; details: OVCAR-5, 48 h; outline: as §1
HCT-15 = assay: Growth inhibition of human HCT15 cells after 48 hrs; details: HCT-15, 48 h; outline: as §1
NCI-H226 = assay: Growth inhibition of human NCI-H226 cells after 48 hrs; details: NCI-H226, 48 h; outline: as §1
U-251 = assay: Growth inhibition of human U251 cells after 48 hrs; details: U-251, 48 h; outline: as §2
KM12 = assay: Growth inhibition of human KM12 cells after 48 hrs; details: KM12, 48 h; outline: as §1
T47D = assay: Growth inhibition of human T47D cells after 48 hrs; outline: as §2
SF-295 = assay: Growth inhibition of human SF295 cells after 48 hrs; details: SF-295, 48 h; outline: as §1
SF-268 [2] = assay: Growth inhibition of human SF268 cells after 48 hrs; details: SF-268, 48 h; outline: as §1
HCT-116 = assay: Growth inhibition of human HCT116 cells after 48 hrs; details: HCT-116, 48 h; outline: as §1
NCI-H322M = assay: Growth inhibition of human NCI-H322M cells after 48 hrs; outline: as §1
EKVX = assay: Growth inhibition of human EKVX cells after 48 hrs; outline: as §1
MCF7 [3] = assay: Growth inhibition of human MCF7 cells after 48 hrs; details: MCF7, 48 h; outline: as §1
NCI-H460 [4] = assay: Growth inhibition of human NCI-H460 cells after 48 hrs; details: NCI-H460, 48 h; outline: as §1
HL-60 = assay: Growth inhibition of human HL60 cells after 48 hrs; details: HL-60, 48 h; outline: as §1
TK-10 = assay: Growth inhibition of human TK10 cells after 48 hrs; details: TK-10, 48 h; outline: as §2
UACC-62 = assay: Growth inhibition of human UACC62 cells after 48 hrs; details: UACC-62, 48 h; outline: as §2
Malme-3M = assay: Growth inhibition of human MALME3M cells after 48 hrs; outline: as §1
SW-620 = assay: Growth inhibition of human SW620 cells after 48 hrs; details: SW-620, 48 h; outline: as §2
HOP-62 = assay: Growth inhibition of human HOP62 cells after 48 hrs; details: HOP-62, 48 h; outline: as §1
SK-MEL-2 = assay: Growth inhibition of human SK-MEL2 cells after 48 hrs; details: SK-MEL-2, 48 h; outline: as §1
OVCAR-8 = assay: Growth inhibition of human OVCAR8 cells after 48 hrs; details: OVCAR-8, 48 h; outline: as §1
MDA-MB-231 = assay: Growth inhibition of human MDA-MB-231 cells after 48 hrs; details: MDA-MB-231, 48 h; outline: as §1
MDA-MB-435 = assay: Growth inhibition of human MDA-MB435 cells after 48 hrs; details: MDA-MB-435, 48 h; outline: as §1
NCI/ADR-RES = assay: Growth inhibition of human NCI/ADR-RES cells after 48 hrs; outline: as §1
K562 = assay: Growth inhibition of human K562 cells after 48 hrs; details: K562, 48 h; outline: as §1
M14 = assay: Growth inhibition of human M14 cells after 48 hrs; details: M14, 48 h; outline: as §1
BT-549 = assay: Growth inhibition of human BT549 cells after 48 hrs; details: BT-549, 48 h; outline: as §1
SK-MEL-5 = assay: Growth inhibition of human SK-MEL5 cells after 48 hrs; details: SK-MEL-5, 48 h; outline: as §1
786-0 = assay: Growth inhibition of human 786-0 cells after 48 hrs; details: 786-0, 48 h; outline: as §1
RPMI-8226 = assay: Growth inhibition of human RPMI8226 cells after 48 hrs; details: RPMI-8226, 48 h; outline: as §1
PC-3 = assay: Growth inhibition of human PC3 cells after 48 hrs; details: PC-3, 48 h; outline: as §1
CAKI-1 = assay: Growth inhibition of human CAKI1 cells after 48 hrs; details: CAKI-1, 48 h; outline: as §1
A498 = assay: Growth inhibition of human A498 cells after 48 hrs; details: A498, 48 h; outline: as §1
NCI-H460 [5] = assay: Antitumor activity against human NCI-H460 cells at 0.1 mM after 48 hrs
Outline: (§3)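 Prescreen run under the NCI Developmental Therapeutic Program. Agents were tested at a single concentration of 10^-4 M against a three-line panel (MCF7, NCI-H460, SF-268).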

MCF7 [6] = assay: Antitumor activity against human MCF7 cells at 0.1 mM after 48 hrs; outline: as §3
SF-268 [7] = assay: Antitumor activity against human SF268 cells at 0.1 mM after 48 hrs; outline: as §3

For Cn1c2ccccc2c2c(=O)n(CCCC(=O)N(C(=O)NC3CCCCC3)C3CCCCC3)c3c(-c4ccccc4)nnn3c21, which GI50 (HOP-92) is on record?
Its GI50 is > 100 µM.

And the GI50 (HT-29)?
The GI50 was > 100 µM.

What about the GI50 (UACC-257) of the same compound?
The GI50 was > 100 µM.

And the GI50 (RXF 393)?
The GI50 was 63.1 µM.

And the GI50 [1]?
Its GI50 is > 100 µM.

What about the GI50 (DU-145) of the same compound?
The GI50 was > 100 µM.

What about the GI50 (SNB-75) of the same compound?
The GI50 was 44.7 µM.

What about the GI50 (MOLT-4) of the same compound?
The GI50 was > 100 µM.

What about the GI50 (UO-31) of the same compound?
Its GI50 is > 100 µM.

And the GI50 (CCRF-CEM)?
The GI50 was > 100 µM.

And the GI50 (NCI-H23)?
The GI50 was > 100 µM.

What about the GI50 (COLO 205) of the same compound?
The GI50 was > 100 µM.

What about the GI50 (IGROV-1) of the same compound?
Its GI50 is 15.5 µM.

What about the GI50 (SF-539) of the same compound?
Its GI50 is 38 µM.

And the GI50 (HCC 2998)?
Its GI50 is > 100 µM.

And the GI50 (SR)?
The GI50 was > 100 µM.

And the GI50 (SK-OV-3)?
Its GI50 is > 100 µM.

What about the GI50 (SK-MEL-28) of the same compound?
Its GI50 is > 100 µM.

And the GI50 (SNB-19)?
The GI50 was > 100 µM.

And the GI50 (ACHN)?
Its GI50 is > 100 µM.

What about the GI50 (SN12C) of the same compound?
The GI50 was > 100 µM.

And the GI50 (LOX IMVI)?
Its GI50 is > 100 µM.

What about the GI50 (NCI-H522) of the same compound?
The GI50 was 69.2 µM.

What about the GI50 (OVCAR-4) of the same compound?
Its GI50 is 38 µM.

And the GI50 (OVCAR-3)?
Its GI50 is > 100 µM.

What about the GI50 (A549) of the same compound?
The GI50 was > 100 µM.

What about the GI50 (OVCAR-5) of the same compound?
Its GI50 is > 100 µM.

And the GI50 (HCT-15)?
Its GI50 is > 100 µM.

And the GI50 (NCI-H226)?
The GI50 was > 100 µM.

What about the GI50 (U-251) of the same compound?
The GI50 was > 100 µM.

What about the GI50 (KM12) of the same compound?
The GI50 was > 100 µM.

What about the GI50 (T47D) of the same compound?
Its GI50 is 56.2 µM.

What about the GI50 (SF-295) of the same compound?
The GI50 was 79.4 µM.

And the GI50 (SF-268 [2])?
The GI50 was 97.7 µM.

What about the GI50 (HCT-116) of the same compound?
The GI50 was 91.2 µM.

What about the GI50 (NCI-H322M) of the same compound?
Its GI50 is > 100 µM.

And the GI50 (EKVX)?
The GI50 was > 100 µM.

What about the GI50 (MCF7 [3]) of the same compound?
The GI50 was 64.6 µM.

And the GI50 (NCI-H460 [4])?
Its GI50 is > 100 µM.

What about the GI50 (HL-60) of the same compound?
The GI50 was > 100 µM.

And the GI50 (TK-10)?
The GI50 was > 100 µM.

And the GI50 (UACC-62)?
The GI50 was > 100 µM.

What about the GI50 (Malme-3M) of the same compound?
The GI50 was > 100 µM.

What about the GI50 (SW-620) of the same compound?
Its GI50 is > 100 µM.

And the GI50 (HOP-62)?
The GI50 was > 100 µM.

And the GI50 (SK-MEL-2)?
Its GI50 is > 100 µM.

And the GI50 (OVCAR-8)?
The GI50 was > 100 µM.

And the GI50 (MDA-MB-231)?
The GI50 was 72.4 µM.

What about the GI50 (MDA-MB-435) of the same compound?
The GI50 was > 100 µM.

And the GI50 (NCI/ADR-RES)?
The GI50 was 95.5 µM.

And the GI50 (K562)?
Its GI50 is > 100 µM.

What about the GI50 (M14) of the same compound?
Its GI50 is > 100 µM.

And the GI50 (BT-549)?
Its GI50 is 72.4 µM.

What about the GI50 (SK-MEL-5) of the same compound?
The GI50 was > 100 µM.

And the GI50 (786-0)?
Its GI50 is > 100 µM.

And the GI50 (RPMI-8226)?
Its GI50 is > 100 µM.

What about the GI50 (PC-3) of the same compound?
The GI50 was > 100 µM.

What about the GI50 (CAKI-1) of the same compound?
Its GI50 is > 100 µM.

What about the GI50 (A498) of the same compound?
Its GI50 is 66.1 µM.

Which results are given for COC(=O)C(Cc1c[nH]cn1)NC(=O)CCCn1c(=O)c2c3ccccc3n(C)c2n2nnc(-c3ccccc3)c12 (configuration not stated)?
Activity (NCI-H460 [5]): 117%; Activity (MCF7 [6]): 116%; Activity (SF-268 [7]): 128%
